Data reported in ChEMBL document CHEMBL5678817, “FTBMT, a Novel and Selective GPR52 Agonist, Demonstrates Antipsychotic-Like and Procognitive Effects in Rodents, Revealing a Potential Therapeutic Agent for Schizophrenia” (J Pharmacol Exp Ther, 2017).
Active and inactive are the calls of the source. The calls are words filed in the database; no cut-off is given here.

What was measured:
[1] = molecular target: T1, G-protein coupled receptor 52 (Homo sapiens, UniProt Q9Y2T5); assay: Agonist activity at human GPR52 expressed in CHO cells assessed as increase in intracellular cAMP level incubated for 30 mins by Alphascreen assay; format: functional, cell-based
T1 sequence (Q9Y2T5 whole entry): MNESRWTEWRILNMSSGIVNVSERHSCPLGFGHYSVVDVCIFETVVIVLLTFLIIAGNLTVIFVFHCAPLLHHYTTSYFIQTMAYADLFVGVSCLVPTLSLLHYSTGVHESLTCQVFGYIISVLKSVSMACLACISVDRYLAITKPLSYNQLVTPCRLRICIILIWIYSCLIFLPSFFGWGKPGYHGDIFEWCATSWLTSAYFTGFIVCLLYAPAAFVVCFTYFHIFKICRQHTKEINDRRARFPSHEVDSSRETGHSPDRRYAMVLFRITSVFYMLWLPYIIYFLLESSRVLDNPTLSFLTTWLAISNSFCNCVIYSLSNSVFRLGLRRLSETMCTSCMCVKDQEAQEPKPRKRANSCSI
Outline: (§1)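 CHO cells stably expressing human, mouse or rat GPR52, plus naïve CHO cells, at 10,000 cells/well. Stimulated in cAMP assay buffer for 30 min at 37 °C. Intracellular cAMP read by AlphaScreen.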

[2] = molecular target: T1, G-protein coupled receptor 52; assay: Agonist activity at human GPR52 expressed in CHO cells assessed as increase in intracellular cAMP level upto 10 uM incubated for 30 mins by Alphascreen assay; format: functional, cell-based; outline: as §1
[3] = molecular target: Polyunsaturated fatty acid 5-lipoxygenase (Homo sapiens) (UniProt P09917); assay: Inhibition of […] (unknown origin) at 10 uM relative to control
Outline: (§2)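 Enzyme activity assays from the same 98-target biochemical panel. Single test concentration of 10 µM. Read-out is % inhibition of enzyme activity relative to control; negative percentages indicate activation of the enzyme.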

[4] = molecular target: MAO-B (amine oxidase [flavin-containing] B) (Homo sapiens, UniProt P27338); assay: Inhibition of MAO-B (unknown origin) at 10 uM relative to control; outline: as §2
MAO-B (amine oxidase [flavin-containing] B), sequence (P27338 whole entry): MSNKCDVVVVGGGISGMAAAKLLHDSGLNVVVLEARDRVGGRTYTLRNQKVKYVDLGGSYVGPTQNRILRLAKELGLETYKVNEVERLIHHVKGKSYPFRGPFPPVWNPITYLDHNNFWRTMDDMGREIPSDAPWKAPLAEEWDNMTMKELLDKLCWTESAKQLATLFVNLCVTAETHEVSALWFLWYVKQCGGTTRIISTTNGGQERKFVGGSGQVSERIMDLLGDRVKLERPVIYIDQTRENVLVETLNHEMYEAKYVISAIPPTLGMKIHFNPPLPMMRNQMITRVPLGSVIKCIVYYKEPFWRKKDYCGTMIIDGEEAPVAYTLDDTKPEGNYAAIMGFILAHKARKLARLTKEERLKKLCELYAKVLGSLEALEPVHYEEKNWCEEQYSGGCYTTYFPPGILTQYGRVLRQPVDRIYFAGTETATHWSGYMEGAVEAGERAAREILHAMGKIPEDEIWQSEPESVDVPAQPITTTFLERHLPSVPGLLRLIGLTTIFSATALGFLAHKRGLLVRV

[5] = molecular target: Coagulation factor X (Homo sapiens) (UniProt P00742); assay: Inhibition of factor Xa (unknown origin) at 10 uM relative to control
Coagulation factor X (Homo sapiens), sequence (P00742 41-179 limits assumed): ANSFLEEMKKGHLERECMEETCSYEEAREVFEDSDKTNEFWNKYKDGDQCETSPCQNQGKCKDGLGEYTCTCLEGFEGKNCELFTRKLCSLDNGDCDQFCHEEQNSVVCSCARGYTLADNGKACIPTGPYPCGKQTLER
Coagulation factor X (Homo sapiens), sequence (P00742 235-488 limits assumed): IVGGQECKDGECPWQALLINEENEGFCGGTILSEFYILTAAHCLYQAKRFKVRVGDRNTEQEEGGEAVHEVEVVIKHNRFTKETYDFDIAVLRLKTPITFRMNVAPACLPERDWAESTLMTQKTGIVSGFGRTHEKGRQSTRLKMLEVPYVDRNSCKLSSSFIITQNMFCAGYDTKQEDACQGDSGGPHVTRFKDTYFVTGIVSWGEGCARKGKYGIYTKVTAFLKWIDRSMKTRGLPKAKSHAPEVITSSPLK
Outline: (§3)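 Binding and enzyme panel run by an outside contractor against receptors, ion channels and enzymes. Each assay used a single 10 μM test concentration, and results are expressed as percent inhibition. A negative value means stimulation of receptor activity or activation of enzyme activity.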

[6] = molecular target: Matrilysin (Homo sapiens) (UniProt P09237); assay: Inhibition of MMP7 (unknown origin) at 10 uM relative to control; outline: as §2
Matrilysin (Homo sapiens), sequence (P09237 whole entry): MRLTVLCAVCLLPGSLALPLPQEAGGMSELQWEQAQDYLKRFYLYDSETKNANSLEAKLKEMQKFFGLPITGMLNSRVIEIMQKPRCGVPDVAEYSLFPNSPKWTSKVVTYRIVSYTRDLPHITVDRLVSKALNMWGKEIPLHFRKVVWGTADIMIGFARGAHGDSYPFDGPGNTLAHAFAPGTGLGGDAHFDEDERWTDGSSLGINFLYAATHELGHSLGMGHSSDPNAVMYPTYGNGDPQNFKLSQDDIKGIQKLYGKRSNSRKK

[7] = molecular target: Phosphodiesterase 3 (Homo sapiens) (UniProt Q14432+Q13370); assay: Inhibition of PDE3 (unknown origin) at 10 uM relative to control; format: protein assay; outline: as §2
[8] = molecular target: Protein kinase C (PKC) (Homo sapiens) (UniProt O94806+P41743+P17252+P05129+Q05655+P05771+Q05513+Q02156+P24723+Q15139+Q04759); assay: Inhibition of Protein kinase C (unknown origin) at 10 uM relative to control; format: protein assay; outline: as §2
[9] = molecular target: 3-oxo-5-alpha-steroid 4-dehydrogenase 1 (Homo sapiens) (UniProt P18405); assay: Inhibition of Steroid 5alpha-reductase 1 (unknown origin) at 10 uM relative to control; outline: as §3
3-oxo-5-alpha-steroid 4-dehydrogenase 1 (Homo sapiens), sequence (P18405 whole entry): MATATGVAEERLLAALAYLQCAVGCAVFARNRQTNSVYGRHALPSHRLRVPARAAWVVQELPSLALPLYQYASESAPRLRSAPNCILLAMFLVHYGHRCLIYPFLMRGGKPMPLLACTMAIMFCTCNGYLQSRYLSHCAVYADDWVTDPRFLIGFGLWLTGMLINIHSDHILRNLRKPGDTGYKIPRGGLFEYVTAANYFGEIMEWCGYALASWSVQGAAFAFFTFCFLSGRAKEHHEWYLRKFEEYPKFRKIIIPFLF

[10] = molecular target: Adenosine receptor A2a (Homo sapiens) (UniProt P29274); assay: Inhibition of Adenosine A2A receptor (unknown origin) at 10 uM relative to control
Outline: (§4)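 Single-point screen at 10 μM across receptor, ion channel and enzyme binding or activity assays. Expressed as percent inhibition versus control; negative values denote stimulation.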

[11] = molecular target: Beta-1 adrenergic receptor (Homo sapiens) (UniProt P08588); assay: Inhibition of Adrenergic beta1 receptor (unknown origin) at 10 uM relative to control; outline: as §4
Beta-1 adrenergic receptor (Homo sapiens), sequence (P08588 whole entry, looked up): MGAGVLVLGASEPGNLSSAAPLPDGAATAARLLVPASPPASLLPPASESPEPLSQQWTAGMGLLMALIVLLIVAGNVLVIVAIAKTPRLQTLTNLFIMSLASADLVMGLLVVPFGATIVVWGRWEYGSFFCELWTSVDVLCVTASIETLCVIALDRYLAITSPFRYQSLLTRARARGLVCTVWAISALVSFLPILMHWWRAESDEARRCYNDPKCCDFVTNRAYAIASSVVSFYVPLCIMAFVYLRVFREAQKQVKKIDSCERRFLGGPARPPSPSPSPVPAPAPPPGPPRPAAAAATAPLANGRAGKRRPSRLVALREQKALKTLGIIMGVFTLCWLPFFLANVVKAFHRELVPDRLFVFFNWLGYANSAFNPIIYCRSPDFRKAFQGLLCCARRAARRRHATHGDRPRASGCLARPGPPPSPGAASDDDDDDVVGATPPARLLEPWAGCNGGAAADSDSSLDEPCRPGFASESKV

[12] = molecular target: Type-2 angiotensin II receptor (Homo sapiens) (UniProt P50052); assay: Inhibition of AT2 receptor (unknown origin) at 10 uM relative to control; outline: as §4
Type-2 angiotensin II receptor (Homo sapiens), sequence (P50052 whole entry): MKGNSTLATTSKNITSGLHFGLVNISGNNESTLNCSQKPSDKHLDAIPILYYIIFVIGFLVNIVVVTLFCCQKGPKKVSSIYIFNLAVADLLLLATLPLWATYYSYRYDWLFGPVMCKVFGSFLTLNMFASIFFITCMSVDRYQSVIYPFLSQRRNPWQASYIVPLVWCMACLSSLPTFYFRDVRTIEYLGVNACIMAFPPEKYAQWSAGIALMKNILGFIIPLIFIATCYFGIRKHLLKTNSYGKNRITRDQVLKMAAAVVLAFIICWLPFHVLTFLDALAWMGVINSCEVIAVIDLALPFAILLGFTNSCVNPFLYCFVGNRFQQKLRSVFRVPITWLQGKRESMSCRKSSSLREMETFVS

[13] = molecular target: Voltage-gated L-type calcium channel (Homo sapiens, UniProt O60840+Q01668+Q13698+Q13936); assay: Inhibition of Calcium channel L-type (unknown origin) at 10 uM in presence of benzothiazepine relative to control; format: protein assay; conditions: probe benzothiazepine; outline: as §4
[14] = molecular target: D(2) dopamine receptor (Homo sapiens) (UniProt P14416); assay: Inhibition of Dopamine D2 receptor (unknown origin) at 10 uM relative to control
D(2) dopamine receptor (Homo sapiens), sequence (P14416 whole entry): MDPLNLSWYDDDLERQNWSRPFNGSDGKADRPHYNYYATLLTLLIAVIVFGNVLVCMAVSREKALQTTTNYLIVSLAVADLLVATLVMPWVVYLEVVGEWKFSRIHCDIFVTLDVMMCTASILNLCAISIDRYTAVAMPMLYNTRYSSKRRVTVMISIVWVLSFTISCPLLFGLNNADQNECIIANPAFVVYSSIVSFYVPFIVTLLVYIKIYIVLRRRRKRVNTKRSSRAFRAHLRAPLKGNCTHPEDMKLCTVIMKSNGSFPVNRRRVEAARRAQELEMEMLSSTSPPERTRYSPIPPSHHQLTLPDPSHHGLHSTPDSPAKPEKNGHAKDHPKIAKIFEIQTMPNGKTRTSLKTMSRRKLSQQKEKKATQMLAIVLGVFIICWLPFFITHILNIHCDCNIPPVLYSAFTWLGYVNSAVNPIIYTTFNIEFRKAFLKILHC
Outline: (§5)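 Part of a 98-target external biochemical selectivity panel that used radioligand/receptor binding-type assays. Compound tested once at 10 µM. Results are reported as % inhibition versus control; negative values mean stimulation of receptor activity.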

[15] = molecular target: Estrogen receptor (Homo sapiens) (UniProt P03372); assay: Inhibition of Estrogen ERalpha receptor (unknown origin) at 10 uM relative to control; outline: as §5
Estrogen receptor (Homo sapiens), sequence (P03372 whole entry): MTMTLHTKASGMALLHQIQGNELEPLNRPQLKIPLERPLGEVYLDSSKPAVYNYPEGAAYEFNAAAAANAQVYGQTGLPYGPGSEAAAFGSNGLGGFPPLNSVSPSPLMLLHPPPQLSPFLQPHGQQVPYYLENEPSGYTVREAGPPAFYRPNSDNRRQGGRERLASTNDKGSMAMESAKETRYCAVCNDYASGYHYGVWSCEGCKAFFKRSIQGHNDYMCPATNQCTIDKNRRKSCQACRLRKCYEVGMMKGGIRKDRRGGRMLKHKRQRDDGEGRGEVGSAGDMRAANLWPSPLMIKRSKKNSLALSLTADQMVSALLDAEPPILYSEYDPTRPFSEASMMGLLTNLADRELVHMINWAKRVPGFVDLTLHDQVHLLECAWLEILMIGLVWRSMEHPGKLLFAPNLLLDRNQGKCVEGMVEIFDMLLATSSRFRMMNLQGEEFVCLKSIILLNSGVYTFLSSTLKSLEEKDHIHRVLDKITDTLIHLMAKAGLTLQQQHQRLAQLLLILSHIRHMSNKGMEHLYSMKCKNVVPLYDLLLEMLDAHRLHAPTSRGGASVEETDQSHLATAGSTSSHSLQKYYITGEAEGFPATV

[16] = molecular target: T2, GABA-A receptor; anion channel (Homo sapiens) (UniProt P14867+P47870+P18507+P28472+P48169+Q99928+Q9UN88+P34903+O00591+O14764+Q8N1C3+P18505+P78334+P47869+P31644+Q16445); assay: Inhibition of GABAA receptor (unknown origin) at 10 uM in presence of flunitrazepam relative to control; format: protein-complex assay; outline: as §5
[17] = organism: Homo sapiens; assay: Inhibition of GABAB1B receptor (unknown origin) at 10 uM relative to control; outline: as §5
[18] = molecular target: Glutamate [NMDA] receptor (Homo sapiens) (UniProt Q05586+Q12879+Q13224+O15399+O60391+Q14957+Q8TCU5); assay: Inhibition of Glutamate NMDA receptor (unknown origin) at 10 uM in presence of phencyclidine to control; format: protein-complex assay; outline: as §5
[19] = organism: Homo sapiens; assay: Inhibition of Nicotinic acetylcholine receptor (unknown origin) at 10 uM relative to control; outline: as §5
[20] = molecular target: Kappa-type opioid receptor (Homo sapiens) (UniProt P41145); assay: Inhibition of opioid kappa receptor (unknown origin) at 10 uM relative to control; outline: as §3
Kappa-type opioid receptor (Homo sapiens), sequence (P41145 whole entry): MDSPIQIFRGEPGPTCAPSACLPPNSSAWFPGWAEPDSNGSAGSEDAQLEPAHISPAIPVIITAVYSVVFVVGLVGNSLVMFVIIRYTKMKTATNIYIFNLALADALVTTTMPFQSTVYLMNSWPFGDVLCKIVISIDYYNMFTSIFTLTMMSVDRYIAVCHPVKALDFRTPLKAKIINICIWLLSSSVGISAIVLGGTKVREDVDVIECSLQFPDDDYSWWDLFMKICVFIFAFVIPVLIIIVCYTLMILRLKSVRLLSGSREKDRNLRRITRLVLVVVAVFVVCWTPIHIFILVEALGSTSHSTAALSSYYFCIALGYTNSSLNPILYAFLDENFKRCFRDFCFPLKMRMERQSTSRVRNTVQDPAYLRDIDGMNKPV

[21] = molecular target: Sodium-dependent serotonin transporter (Homo sapiens) (UniProt P31645); assay: Inhibition of SERT receptor (unknown origin) at 10 uM relative to control; outline: as §5
Sodium-dependent serotonin transporter (Homo sapiens), sequence (P31645 whole entry, looked up): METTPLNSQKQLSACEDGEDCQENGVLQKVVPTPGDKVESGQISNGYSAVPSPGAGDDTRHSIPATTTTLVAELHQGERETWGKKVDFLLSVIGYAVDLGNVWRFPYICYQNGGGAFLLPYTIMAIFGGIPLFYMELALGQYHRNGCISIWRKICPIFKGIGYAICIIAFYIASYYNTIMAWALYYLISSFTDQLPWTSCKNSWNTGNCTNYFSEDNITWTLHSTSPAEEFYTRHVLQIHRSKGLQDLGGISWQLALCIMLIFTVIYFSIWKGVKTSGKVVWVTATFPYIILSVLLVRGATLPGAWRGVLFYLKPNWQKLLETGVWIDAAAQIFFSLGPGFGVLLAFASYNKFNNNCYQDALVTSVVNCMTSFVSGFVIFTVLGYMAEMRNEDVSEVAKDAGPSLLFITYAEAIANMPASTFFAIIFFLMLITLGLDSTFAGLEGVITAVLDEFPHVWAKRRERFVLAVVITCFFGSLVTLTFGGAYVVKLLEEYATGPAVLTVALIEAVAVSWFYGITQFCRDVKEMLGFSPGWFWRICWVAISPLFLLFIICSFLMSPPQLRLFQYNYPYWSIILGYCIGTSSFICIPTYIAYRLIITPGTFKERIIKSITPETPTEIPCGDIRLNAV

[22] = molecular target: T2, GABA-A receptor; anion channel (Homo sapiens); assay: Inhibition of GABA receptor (unknown origin) at 10 uM relative to control; format: protein-complex assay; outline: as §5
[23] = molecular target: Vasopressin V1a receptor (Homo sapiens) (UniProt P37288); assay: Inhibition of Vasopressin V1A receptor (unknown origin) at 10 uM relative to control; outline: as §3
[24] = tested on: Mus musculus; assay: Antipsychotic activity in C57BL/6N mouse assessed as increase in c-fos positive cells in dorsomedial striatum at 30 mg/kg, po measured for 2 hrs by immunohistochemistry analysis; format: functional, organism-based
[25] = tested on: Mus musculus; assay: Antipsychotic activity in C57BL/6N mouse assessed as increase in c-fos positive cells in nucleus accumbens at 30 mg/kg, po measured for 2 hrs by immunohistochemistry analysis; format: functional, organism-based
[26] = tested on: Mus musculus; assay: Antipsychotic activity in C57BL/6N mouse assessed as increase in c-fos mRNA expression at 3 to 100 mg/kg, po measured for 1 hr by qPCR analysis; format: functional, organism-based; conditions: dose 3-100 mg/kg
Outline: (§6)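 Mice dosed orally at 3–100 mg/kg or vehicle. Tissues taken 1 h post-dose, NAc shell and striatum dissected, frozen on dry ice. IEG mRNA quantified by qPCR (absolute or ΔΔCt); n = 5–6; mean ± SEM.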

[27] = tested on: Mus musculus; assay: Antipsychotic activity in C57BL/6N mouse assessed as increase in Arc mRNA expression at 3 to 100 mg/kg, po measured for 1 hr by qPCR analysis; format: functional, organism-based; conditions: dose 3-100 mg/kg; outline: as §6
[28] = tested on: Rattus norvegicus; assay: Pro-cognitive activity in Long-Evans rat assessed as discrimination index at 3 to 10 mg/kg, po measured after 3 mins by NORT test; format: functional, organism-based; conditions: dose 3-10 mg/kg
Outline: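 Male Long-Evans rats (7 weeks) were habituated to a 40 × 40 × 50 cm box for 10 min. The acquisition trial was 3 min with two identical objects. Oral dosing at 3 or 10 mg/kg followed immediately after acquisition. The 3-min retention trial, with one familiar and one novel object, ran 48 h later. Exploration was hand-scored by a blinded scorer, and NDI = novel/total × 100. n = 10.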

In the case of `Cc1cc(-n2nc(Cc3cc(F)cc(C(F)(F)F)c3)nc2C)ccc1C(N)=O` [TP-024], the EC50 [1] is reported as 93.3 nM, the Activity [2] is reported as “inactive” and the inhibition [3] is reported as -5%. It also gave an inhibition at 10 µM [4] of 26%, an inhibition [5] of -4% and an inhibition [6] of 0%. For the same compound, the inhibition [7] was 28%, the inhibition [8] was -5% and the inhibition [9] was 0%. It also gave an inhibition [10] of 0%, an inhibition [11] of -1% and an inhibition [12] of 1%. The inhibition at 10 µM [13] was 19%, the inhibition [14] was 5% and the inhibition [15] was -9%. It also gave an inhibition [16] of 6%, an inhibition [17] of 2% and an inhibition [18] of 4%. For the same compound, the inhibition [19] was -2%, the inhibition [20] was -9% and the inhibition [21] was 8%. For the same compound, the inhibition [22] was 2%, the inhibition [23] was 14% and the Activity [24] was “Active”. The Activity [25] was “Active”, the Activity [26] was “Active” and the Activity [27] was “Active”. The Activity [28] was “Active”.
